Assay outcomes deposited in PubChem by several laboratories.
Lmaj promast: inhibitors of Leishmania major promastigote growth | Leishmania major promastigotes, resazurin fluorescence viability | inhibition, % at 10 µM | 200,000 tested, 9% active | AID 1063; in the data active = inhibition above about 50%;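 note: promastigotes grown with compound for 44 hours at 28 °C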
Rad51 HR inh: blocks human Rad51 in homologous recombination. inhibition, % at 10 µM. hRad51 DNA strand exchange, fluorescence dequenching. 200,000 tested, 0.085% active;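 active = inhibition above 40% at the single screening dose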
Target sequence (Q06609 whole entry, looked up): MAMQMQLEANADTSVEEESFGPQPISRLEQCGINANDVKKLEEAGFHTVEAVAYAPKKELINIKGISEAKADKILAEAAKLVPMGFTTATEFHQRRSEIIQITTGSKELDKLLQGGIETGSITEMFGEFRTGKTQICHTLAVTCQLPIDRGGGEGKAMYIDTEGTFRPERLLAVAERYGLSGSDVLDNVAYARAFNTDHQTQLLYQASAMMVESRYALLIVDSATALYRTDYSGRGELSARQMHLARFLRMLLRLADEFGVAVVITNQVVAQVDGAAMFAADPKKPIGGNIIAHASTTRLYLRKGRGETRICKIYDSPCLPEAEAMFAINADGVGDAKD
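material = hRad51 filaments on single-stranded DNA | reagent = Donor/quencher-labelled 47-bp dsDNA substrate | compound = 10 µM final, single point | schedule = strand-exchange reaction 15 min at room temperature | measured by = fluorescein emission 520 nm, excitation 485 nm | read-out basis = % inhibition versus plate control and blank means | benchmarks = plate controls and plate blanks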
PMI act: increases human mannose-6-phosphate isomerase activity; P34949; purified human PMI, coupled resazurin fluorescence, 20 min; hits give high values; 1 = vehicle control, 0 substrate-free wells; activation factor at 20 µM; 190,000 tested, 0.005% active; AID 1214;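 active = activation factor of 2 or more at 20 µM, relative to plate controls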
WT yeast gro inh: growth inhibition of WT yeast, mitochondrial fusion screen | mitochondrial fusion phenotypic screen, WT strain | AID 1362 | 190,000 tested, 2.1% active | inhibition, % at 10 µM; in the data active = inhibition above about 58%; tested in S. cerevisiae
PMI act hi M6P: PMI (human) activation, high substrate; P34949; coupled PMI enzyme assay, resazurin fluorescence, 20 min; hits give high values; 1 = untreated enzyme, 0 = substrate-free blank; activation factor at 20 µM; 190,000 tested, 0.34% active; AID 1216;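 active = activation factor of 2 or more at 20 µM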
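Material: human phosphomannose isomerase with PGI, G6PDH, diaphorase coupling enzymes; amount: PMI at 15 ng/mL final; also added: Mannose-6-phosphate 1.0 mM (near-saturating) plus 0.22 mM NADP+; incubation: enzyme reaction with compound 20 min at room temperature; signal: resorufin fluorescence (Ex 544/Em 590 nm) from resazurin via diaphorase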
Calpain2 inh: inhibitors of pig calpain II; purified calpain II, fluorogenic peptide substrate, 30 min; inhibition, % at 16 µM; 220,000 tested, 0.37% active; AID 1236;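 active = inhibition above about 50%, limit read from the data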
Large screens that a line does not name were inactive. The list is not random: actives were taken first. Their share in the collection is about 9.8%.

O=C1CC(c2cccc(Br)c2)c2cc3c(cc2N1)CCC3 (stereo not drawn)	WT yeast gro inh 87 (no result: Rad51 HR inh)
O=C(Nc1ccccc1N1CCOCC1)C1CCN(S(=O)(=O)c2ccc(F)cc2)CC1	none
COc1cc(OC)cc(-c2nc3ccccc3c(=O)n2OC(=O)c2ccc(C)c(C)c2)c1	Lmaj promast 73
COc1cc2c(cc1OC)-c1c(OC)c(OC)cc3ccnc(c13)C2=O	Lmaj promast 63 (no result: Rad51 HR inh)
CCOC(=O)c1ccc(NC(=S)N(CCCN2CCN(C)CC2)Cc2cccs2)cc1	none
CCC(C)C(NC(=O)c1ccc(Cl)cc1)C(=O)Nc1cccnc1 (stereo not drawn)	Calpain2 inh 101.7
O=C(NC(=S)NCCN1CCOCC1)c1ccccc1Cl	Lmaj promast 58
c1ccc(-n2cc(CNCCc3cscn3)c(-c3ccc4c(c3)OCO4)n2)cc1	none
O=C1CC(c2ccccc2Cl)c2c(sc3c(=O)[nH]c(CCl)nc23)N1 (stereo not drawn)	none (no result: Lmaj promast, PMI act, WT yeast gro inh, PMI act hi M6P)
Cc1cccc(N2CCN(C(=O)c3cc4n(n3)C(C(F)(F)F)CC(c3ccco3)N4)CC2)c1C (stereo not drawn)	Lmaj promast 67.5, WT yeast gro inh 60.8
CC1(C)Cc2ccccc2-c2nnc(SCC(=O)N3CCN(c4ccccc4)CC3)n21	WT yeast gro inh 61
O=C(c1ccc2c(=O)n(C3CCCC3)c(=S)[nH]c2c1)N1CCCCCC1	WT yeast gro inh 96
CCOC(=O)C1=C(C)NC2=C(C(=O)c3ccccc32)C1c1cccnc1 (stereo not drawn)	Lmaj promast 82
O=C(OCC(=O)N1CCc2ccccc2C1)c1cccnc1Cl	none
O=C(CSc1nc2c(cnn2-c2ccc(F)cc2)c(=O)[nH]1)N1N=C(c2cccs2)CC1c1ccc(F)cc1 (stereo not drawn)	Lmaj promast 51
CCOC(=O)c1ccc(Oc2nc(OC)cc(OC)n2)cc1	none
CCOc1ccc2[nH]c(=O)c(CN(CC3COCCO3)C(=O)c3ccc(C)cc3)cc2c1 (stereo not drawn)	Lmaj promast 93
COc1ccc(CN2CCN(CC=C(C)C)C(CCO)C2)cc1Cn1cncn1 (stereo not drawn)	none
c1ccc(N2CCN(c3ccccc3)C2c2ccncc2)cc1	Lmaj promast 82
NC(=O)CCC(=O)N1CCCC(C(=O)c2ccc3c4c(cccc24)CC3)C1 (stereo not drawn)	none (no result: PMI act, PMI act hi M6P)
CCOC(=O)c1cc(-c2ccccc2)nc2nc(N3CCCCC3)sc12	Lmaj promast 72
Cc1c[n+](C)ccc1CC1C([N+](=O)[O-])=C[N-]c2ncnn21 (stereo not drawn)	none (no result: Rad51 HR inh)
O=C1c2ccccc2NC(c2ccc(Cl)cc2Cl)N1O (stereo not drawn)	Lmaj promast 70
COc1ccccc1NC(=S)N(C(C)C)C(C)c1ccccn1 (stereo not drawn)	none
CCN(CC)c1cc(C)c(C#N)c2nc3ccccc3n12	none (no result: Lmaj promast, PMI act, WT yeast gro inh, PMI act hi M6P)
Cc1cc(Cl)c(S(=O)(=O)N2CCN(c3ccccn3)CC2)cc1OCC(N)=O	none (no result: Rad51 HR inh)
Cc1ccc(C2=NNC(c3cccc(F)c3)S2)cc1 (stereo not drawn)	PMI act hi M6P 2.1
CCN(CC)C(=S)SCC(=O)Nc1ncc2c(n1)CCCC2=O	none (no result: Lmaj promast, PMI act, WT yeast gro inh, PMI act hi M6P)
CC(=O)Nc1ccc(-c2csc(Nc3cccc(C)n3)n2)cc1	Lmaj promast 79
COc1ccc(-c2sc(NC(C)=O)nc2-c2ccccc2)cc1	Lmaj promast 66
COC(=O)CN1C(=O)N/C(=C/c2ccccc2OC)C1=O	none
CCOC(=O)Cn1cc(/C=N/NC(=O)c2cc3ccccc3o2)c2ccccc21	none (no result: Lmaj promast, Rad51 HR inh, PMI act, WT yeast gro inh, PMI act hi M6P)
CCc1cc(C(=O)Nc2cc(S(=O)(=O)N(C)C)ccc2C)sc1C	Lmaj promast 99
Cc1ccc(C(=O)Nc2ccc(N3CCCC3)cc2)cc1	none
O=C(c1ccc(N2CCCC2=O)cc1)N1CCN(c2ccccc2)CC1	none
O=C(Nc1nc2ccccc2s1)c1cc(-c2ccccc2)nn1-c1ccccc1	Lmaj promast 93
CCCNC(=O)c1cccc(Cn2nc(C)c(Br)c2C)c1	none
CC(C)OC(=O)c1cc2c(=O)[nH]c(C(Cl)(Cl)Cl)nc2o1	none
COCc1cc(C)nc(OC)c1C(N)=O	none
C=CCn1c(SCc2nc3ccccc3c(=O)[nH]2)nc2scc(C3CC3)c2c1=O	none (no result: Lmaj promast, Rad51 HR inh, PMI act, WT yeast gro inh, PMI act hi M6P)
CCOP(=O)(OCC)C(Nc1cccc(C(F)(F)F)c1)c1ccc(C)cc1 (stereo not drawn)	Lmaj promast 59
Brc1ccc(Oc2ncc(CN3CCOCC3)s2)cc1	Lmaj promast 90
N#Cc1ccc(OCC(=O)Nc2ccccc2NS(=O)(=O)c2cccs2)cc1	Lmaj promast 63.1
COCCN(C(=O)CSc1nc2ccccc2c(=O)n1CCOC)c1c(N)n(Cc2ccccc2)c(=O)[nH]c1=O	none
O=C(NC1CCCC1)c1n[nH]c2ccccc12	none
O=C(CSCCN1C(=O)c2ccccc2C1=O)Nc1ccc2ccccc2c1	none
COc1ccc(-c2nc(C(N)=O)c3[nH]c(=O)n(-c4cccc(Cl)c4)c3n2)cc1OC	Lmaj promast 60 (no result: Rad51 HR inh, WT yeast gro inh)
COc1ccc(NC(=O)C2CCCN2C(=O)OCc2ccccc2)c(OC)c1 (stereo not drawn)	none
CSc1cccc(CN2CCN(CCc3ccccc3)C(CCO)C2)c1 (stereo not drawn)	Lmaj promast 88
COc1ccc(/C=N/NC(=O)c2cccc(Br)c2)cc1COc1ccccn1	none (no result: Lmaj promast, PMI act, WT yeast gro inh, PMI act hi M6P)
CCOc1ccc2[nH]c(=O)c(C(c3nnnn3Cc3ccco3)N3CCC(C)CC3)cc2c1 (stereo not drawn)	none
O=C(/C=C/c1ccc(Br)cc1)Nc1ccc(S(=O)(=O)Nc2ncccn2)cc1	Lmaj promast 52 (no result: Rad51 HR inh)
CCOc1ccc(/C=N/OCC(=O)Nc2cc(C)on2)cc1	Lmaj promast 60
CN1CCN(CCCC(=O)c2ccc(C3CCCC3)cc2)CC1	Lmaj promast 97 (no result: Rad51 HR inh)
Cn1cccc1/C=N/n1c(-c2ccc(Cl)cc2Cl)n[nH]c1=S	WT yeast gro inh 71
CC(C)c1ccc2c(c1)C(c1cccs1)=NNC(c1ccncc1)=N2	none
Cc1cccc[n+]1CC(=O)/C=C1\N(C)c2ccccc2C1(C)C	Lmaj promast 84
O=C(Nc1ccccc1C(F)(F)F)N1CCC(N2CCCCC2)CC1	none
CCOC(=O)C1=C(C)OC(N)=C(C(=O)OCC)C1c1cccnc1 (stereo not drawn)	Lmaj promast 84
CC(C)N(C(=S)Nc1cccc(C(F)(F)F)c1)C(C)c1ccccn1 (stereo not drawn)	WT yeast gro inh 74.0
CCn1c(C(C)NC(=O)c2cccc(C)c2)n[nH]c1=S (stereo not drawn)	none
c1ccc(-c2nc(N3CCCCCC3)nc(-n3ccnc3)n2)cc1	Lmaj promast 96
COCCSc1nnc(NC(=O)c2ccc([N+](=O)[O-])cc2)s1	none
